Source: ChEMBL document CHEMBL4138085, “Design, synthesis and antimicrobial evaluation of novel benzimidazole-incorporated sulfonamide analogues” (Eur J Med Chem, 2017)
In brackets after ≈: the same amount, converted by molar mass. Activity calls are given as the source filed them. The rule behind the calls is not given here.

Assays:
Albumin [1] = molecular target: T1, Albumin (Homo sapiens, UniProt P02768); assay: Binding affinity to human serum albumin at 273 K by modified Stern-Volmer method; format: ADME; details: isolated protein
Albumin [2] = molecular target: T1, Albumin; assay: Binding affinity to human serum albumin assessed as Gibbs free energy change at 293 K by van't Hoff plot analysis; format: ADME; details: isolated protein
Calf thymus DNA [3] = assay: Binding affinity to calf thymus DNA assessed as hyperchromic effect up to 1.6 10^-5 mol/L by UV-vis absorption spectra analysis; format: nucleic-acid assay; details: Bos taurus
Method in brief: (§1)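 Calf thymus DNA was held at a fixed concentration and titrated with increasing amounts of compound. UV-vis absorption spectra were recorded, following the DNA absorption maximum at 260 nm.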

Pseudomonas aeruginosa [4] = assay: Antibacterial activity against Pseudomonas aeruginosa ATCC 27853 after 24 hrs by NCCLS two fold broth microdilution method; format: functional; details: ATCC 27853, 24 h
Method in brief: (§2)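 Two-fold serial broth microdilution in 96-well plates following NCCLS. Plates were inoculated and incubated at 37 °C for 24 h, with growth read visually and spectrophotometrically. MIC was taken as the lowest concentration giving complete growth inhibition. Run in triplicate, with a DMSO-plus-inoculum solvent control.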

Salmonella typhi = assay: Antibacterial activity against Bacillus typhi after 24 hrs by NCCLS two fold broth microdilution method; format: functional, Salmonella enterica subsp. enterica serovar Typhi; details: Salmonella enterica
Method in brief: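 Two-fold serial broth microdilution per NCCLS. DMSO stocks diluted in Mueller–Hinton broth to 512, 256, 128, 64, 32, 16, 8, 4, 2, 1, 0.5 µg/mL. Chloromycin and norfloxacin as reference drugs; DMSO with inoculum, no drug, as solvent control. Incubation 37 °C for 24 h. Growth read visually and spectrophotometrically. MIC is the lowest concentration completely inhibiting growth; triplicate.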

Staphylococcus aureus [5] = assay: Antibacterial activity against methicillin-resistant Staphylococcus aureus N315 after 24 hrs by NCCLS two fold broth microdilution method; format: functional; details: N315, 24 h
Method in brief: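 Two-fold serial broth microdilution per NCCLS. Chloromycin and norfloxacin as reference drugs; DMSO with inoculum, no drug, as solvent control. Incubation 37 °C for 24 h. Growth read visually and spectrophotometrically. MIC is the lowest concentration completely inhibiting growth; triplicate.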

Albumin [6] = molecular target: T1, Albumin; assay: Binding affinity to human serum albumin at 293 K by scatchard plot analysis; format: ADME; details: isolated protein
Albumin [7] = molecular target: T1, Albumin; assay: Binding affinity to human serum albumin assessed as quenching constant at 313 K by fluorescence spectroscopic analysis; format: ADME; details: isolated protein
Method in brief: (§3)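 Intrinsic fluorescence of HSA (single Trp-214, emission peak 348 nm) was recorded with increasing compound concentration at several temperatures. Quenching data were fitted to the Stern-Volmer equation F0/F = 1 + KSV[Q] = 1 + Kqτ0[Q] to give KSV, and Kq was derived via τ0.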

Bacillus = assay: Antibacterial activity against Bacillus proteus ATCC 13315 after 24 hrs by NCCLS two fold broth microdilution method; format: functional; details: ATCC 13315, 24 h
Method in brief: (§4)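 Two-fold serial broth microdilution in 96-well plates following NCCLS. Compounds were dissolved in DMSO as stocks, then diluted in Mueller–Hinton broth to final concentrations of 0.5–512 µg/mL. Plates were inoculated and incubated at 37 °C for 24 h, with growth read visually and spectrophotometrically. MIC was taken as the lowest concentration giving complete growth inhibition. Run in triplicate, with a DMSO-plus-inoculum solvent control.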

Cyberlindnera jadinii = assay: Antifungal activity against Candida utilis after 24 hrs by NCCLS two fold broth microdilution method; format: functional; details: Williopsis jadinii
Method in brief: (§5)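 Two-fold serial microdilution following NCCLS. A spore suspension in sterile distilled water was prepared from one-day-old cultures grown on Sabouraud agar and adjusted to a final 1–5 × 10^3 spores/mL. DMSO stocks were diluted in RPMI 1640 to eleven concentrations (0.5–512 µg/mL), inoculated and held at 35 °C for 24 h. Growth was read visually and spectrophotometrically, MIC was the lowest concentration with complete inhibition, and runs were in triplicate.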

Albumin [8] = molecular target: T1, Albumin; assay: Binding affinity to human serum albumin assessed as quenching constant at 273 K by fluorescence spectroscopic analysis; format: ADME; details: isolated protein; method in brief: as §3
Pichia norvegensis = assay: Antifungal activity against Candida mycoderma after 24 hrs by NCCLS two fold broth microdilution method; format: functional
Candida albicans = assay: Antifungal activity against Candida albicans ATCC 76615 after 24 hrs by NCCLS two fold broth microdilution method; format: functional; details: ATCC 76615, 24 h; method in brief: as §5
Albumin [9] = molecular target: T1, Albumin; assay: Binding affinity to human serum albumin assessed as Stern-Volmer quenching constant at 293 K by fluorescence spectroscopic analysis; format: ADME; details: isolated protein; method in brief: as §3
Escherichia coli = assay: Antibacterial activity against Escherichia coli ATCC 8099 after 24 hrs by NCCLS two fold broth microdilution method; format: functional; details: ATCC 8099, 24 h; method in brief: as §2
Albumin [10] = molecular target: T1, Albumin; assay: Binding affinity to human serum albumin assessed as Gibbs free energy change at 313 K by van't Hoff plot analysis; format: ADME; details: isolated protein
Bacillus subtilis [11] = assay: Potency index, ratio of Chloromycin MIC to compound MIC for Bacillus subtilis ATCC 21216; format: functional
Albumin [12] = molecular target: T1, Albumin; assay: Binding affinity to human serum albumin assessed as Stern-Volmer quenching constant at 273 K by fluorescence spectroscopic analysis; format: ADME; details: isolated protein; method in brief: as §3
Staphylococcus aureus [13] = assay: Antibacterial activity against Staphylococcus aureus ATCC 25923 after 24 hrs by NCCLS two fold broth microdilution method; format: functional; details: ATCC 25923, 24 h; method in brief: as §4
Albumin [14] = molecular target: T1, Albumin; assay: Binding affinity to human serum albumin assessed as Stern-Volmer quenching constant at 313 K by fluorescence spectroscopic analysis; format: ADME; details: isolated protein; method in brief: as §3
Calf thymus DNA [15] = assay: Binding affinity to calf thymus DNA by UV-vis absorption spectra analysis; format: nucleic-acid assay; details: Bos taurus; method in brief: as §1
Albumin [16] = molecular target: T1, Albumin; assay: Binding affinity to human serum albumin at 273 K by scatchard plot analysis; format: ADME; details: isolated protein
Albumin [17] = molecular target: T1, Albumin; assay: Binding affinity to human serum albumin at 313 K by modified Stern-Volmer method; format: ADME; details: isolated protein
Albumin [18] = molecular target: T1, Albumin; assay: Binding affinity to human serum albumin assessed as change in enthalpy at 273 K by van't Hoff plot analysis; format: ADME; details: isolated protein
Bacillus subtilis [19] = assay: Antibacterial activity against Bacillus subtilis ATCC 21216 after 24 hrs by NCCLS two fold broth microdilution method; format: functional; details: ATCC 21216, 24 h; method in brief: as §4
Calf thymus DNA [20] = assay: Binding affinity to calf thymus DNA assessed as increase in maximum absorption by UV-vis absorption spectra analysis; format: nucleic-acid assay; details: Bos taurus; method in brief: as §1
Staphylococcus aureus [21] = assay: Potency index, ratio of Chloromycin MIC to compound MIC for Staphylococcus aureus ATCC 25923; format: functional
Pseudomonas aeruginosa [22] = assay: Potency index, ratio of Chloromycin MIC to compound MIC for Pseudomonas aeruginosa ATCC 27853; format: functional
Staphylococcus aureus [23] = assay: Potency index, ratio of norfloxacin MIC to compound MIC for Staphylococcus aureus ATCC 25923; format: functional
Albumin [24] = molecular target: T1, Albumin; assay: Binding affinity to human serum albumin assessed as quenching constant at 293 K by fluorescence spectroscopic analysis; format: ADME; details: isolated protein; method in brief: as §3
Calf thymus DNA [25] = assay: Inhibition of neutral red binding to calf thymus DNA up to 0.48 10^-5 mol/L by UV-vis absorption spectra analysis; format: nucleic-acid assay; details: Bos taurus
Albumin [26] = molecular target: T1, Albumin; assay: Binding affinity to human serum albumin assessed as change in entropy at 273 K by van't Hoff plot analysis; format: ADME; details: isolated protein
Albumin [27] = molecular target: T1, Albumin; assay: Binding affinity to human serum albumin up to 1.6 10^-5 mol/L by UV-vis absorption spectra analysis; format: ADME; details: isolated protein
Albumin [28] = molecular target: T1, Albumin; assay: Binding affinity to human serum albumin by fluorescence spectroscopic analysis; format: ADME; details: isolated protein
Albumin [29] = molecular target: T1, Albumin; assay: Binding affinity to human serum albumin at 293 K by modified Stern-Volmer method; format: ADME; details: isolated protein
Albumin [30] = molecular target: T1, Albumin; assay: Binding affinity to human serum albumin assessed as Gibbs free energy change at 273 K by van't Hoff plot analysis; format: ADME; details: isolated protein
Micrococcus luteus = assay: Antibacterial activity against Micrococcus luteus ATCC 4698 after 24 hrs by NCCLS two fold broth microdilution method; format: functional; details: NCTC 2665, 24 h; method in brief: as §4
Albumin [31] = molecular target: T1, Albumin; assay: Binding affinity to human serum albumin at 313 K by scatchard plot analysis; format: ADME; details: isolated protein
Saccharomyces cerevisiae = assay: Antifungal activity against Saccharomyces cerevisiae after 24 hrs by NCCLS two fold broth microdilution method; format: functional; method in brief: as §5
Calf thymus DNA [32] = assay: Binding affinity to calf thymus DNA assessed as hypochromic effect up to 1.6 10^-5 mol/L by UV-vis absorption spectra analysis; format: nucleic-acid assay; details: Bos taurus; method in brief: as §1
Aspergillus flavus = assay: Antifungal activity against Aspergillus flavus after 24 hrs by NCCLS two fold broth microdilution method; format: functional; method in brief: as §5

T1 sequence (P02768 whole entry): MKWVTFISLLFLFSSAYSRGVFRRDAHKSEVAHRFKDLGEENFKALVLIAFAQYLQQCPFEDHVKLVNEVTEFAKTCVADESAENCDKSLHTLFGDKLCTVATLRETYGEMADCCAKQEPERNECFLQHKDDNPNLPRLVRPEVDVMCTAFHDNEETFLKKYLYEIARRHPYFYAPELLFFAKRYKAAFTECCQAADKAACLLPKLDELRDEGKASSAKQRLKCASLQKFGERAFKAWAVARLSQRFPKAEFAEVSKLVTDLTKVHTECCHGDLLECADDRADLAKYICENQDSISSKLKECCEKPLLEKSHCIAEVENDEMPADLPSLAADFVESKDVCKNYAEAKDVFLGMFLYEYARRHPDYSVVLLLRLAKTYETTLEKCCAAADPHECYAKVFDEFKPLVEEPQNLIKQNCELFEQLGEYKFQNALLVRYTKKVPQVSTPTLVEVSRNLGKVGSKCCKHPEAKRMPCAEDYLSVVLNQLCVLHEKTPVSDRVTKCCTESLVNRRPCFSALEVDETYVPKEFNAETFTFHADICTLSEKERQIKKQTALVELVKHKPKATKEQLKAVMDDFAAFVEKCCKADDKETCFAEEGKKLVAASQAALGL

SMILES: CC(=O)Nc1ccc(S(=O)(=O)Cc2nc3ccccc3n2Cc2ccc(F)cc2)cc1
- Ka (Albumin [1]): 54300 M⁻¹
- deltaG (Albumin [2]): -6.1047 kcal/mol
- Activity (Calf thymus DNA [3]): Active
- MIC (Pseudomonas aeruginosa [4]): 256 µg/mL (≈ 585 µM)
- MIC (Salmonella typhi): 16 µg/mL (≈ 36.6 µM)
- MIC (Staphylococcus aureus [5]): 16 µg/mL (≈ 36.6 µM)
- Kb (Albumin [6]): 58400 M⁻¹
- Kq (Albumin [7]): 2.86 ×10¹² L/mol/s
- MIC (Bacillus): 32 µg/mL (≈ 73.1 µM)
- MIC (Cyberlindnera jadinii): 16 µg/mL (≈ 36.6 µM)
- Kq (Albumin [8]): 5.09 ×10¹² L/mol/s
- MIC (Pichia norvegensis): 64 µg/mL (≈ 146 µM)
- MIC (Candida albicans): 64 µg/mL (≈ 146 µM)
- KSV (Albumin [9]): 2.2 ×10⁴ L/mol
- MIC (Escherichia coli): 32 µg/mL (≈ 73.1 µM)
- deltaG (Albumin [10]): -6.3991 kcal/mol
- Ratio (Bacillus subtilis [11]): 2
- KSV (Albumin [12]): 3.26 ×10⁴ L/mol
- MIC (Staphylococcus aureus [13]): 4 µg/mL (≈ 9.14 µM)
- KSV (Albumin [14]): 1.83 ×10⁴ L/mol
- K (Calf thymus DNA [15]): 1.26 ×10⁴ L/mol
- Kb (Albumin [16]): 78600 M⁻¹
- Ka (Albumin [17]): 35800 M⁻¹
- deltaH (Albumin [18]): -0.4199 kcal/mol
- MIC (Bacillus subtilis [19]): 16 µg/mL (≈ 36.6 µM)
- Activity (Calf thymus DNA [20]): Dose-dependent effect
- Ratio (Staphylococcus aureus [21]): 2
- Ratio (Pseudomonas aeruginosa [22]): 4
- Ratio (Staphylococcus aureus [23]): 2
- Kq (Albumin [24]): 3.44 ×10¹² L/mol/s
- inhibition (Calf thymus DNA [25]): Active
- deltaS (Albumin [26]): 82.61 J/mol/K
- Activity (Albumin [27]): Active
- Activity (Albumin [28]): Dose-dependent effect
- Ka (Albumin [29]): 36900 M⁻¹
- deltaG (Albumin [30]): -5.81 kcal/mol
- MIC (Micrococcus luteus): 64 µg/mL (≈ 146 µM)
- Kb (Albumin [31]): 41600 M⁻¹
- MIC (Saccharomyces cerevisiae): 64 µg/mL (≈ 146 µM)
- Activity (Calf thymus DNA [32]): inactive
- MIC (Aspergillus flavus): 64 µg/mL (≈ 146 µM)
